Assay results: ChEMBL document CHEMBL1138353, “Facile stereospecific synthesis and biological evaluation of (S)- and (R)-2-amino-2-methyl-4-[123I]iodo-3-(E)-butenoic acid for brain tumor imaging with single photon emission computerized tomography” (J Med Chem, 2007)

Experiments:
[1] = tested on: Muscle tissue; assay: Biodistribution in 9L cells bearing Fischer 344 rat muscle at 15 to 30 uCi, iv after 120 mins; assay type: ADME, organism-based; conditions: in vivo, 2 h
Summary of the method: (§1)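 Male Fischer 344 rats (125–175 g) bearing intracranial 9L gliosarcoma implants; radioiodinated tracer (123I for S, 131I for R) purified in saline, given intravenously. Tissues harvested at 30, 60 or 120 min, radioactivity expressed as %ID/g (thyroid per organ). Groups: S study 5 rats per time; R study 5 at 30 min, 4 at 60 and 120 min.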

[2] = tested on: Brain; assay: Biodistribution in 9L cells bearing Fischer 344 rat brain at 15 to 30 uCi, iv after 30 mins; assay type: ADME, organism-based; conditions: in vivo, 0.5 h; summary of the method: as §1
[3] = tested on: Thyroid gland; assay: Biodistribution in 9L cells bearing Fischer 344 rat thyroid at 15 to 30 uCi, iv after 60 mins; assay type: ADME, organism-based; conditions: in vivo, 1 h; summary of the method: as §1
[4] = tested on: Rattus norvegicus; assay: Biodistribution in 9L cells bearing Fischer 344 rat tumor at 15 to 30 uCi, iv after 120 mins; assay type: ADME, organism-based, Neoplasm; conditions: in vivo, 2 h; summary of the method: as §1
[5] = tested on: Blood; assay: Biodistribution in 9L cells bearing Fischer 344 rat blood at 15 to 30 uCi, iv after 30 mins; assay type: ADME, organism-based; conditions: in vivo, 0.5 h; summary of the method: as §1
[6] = tested on: 9L; assay: Drug uptake per 10^6 cells in rat 9L cells after 30 mins; assay type: ADME, cell-based; conditions: 0.5 h
Summary of the method: (§2)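 Cultured rat 9L gliosarcoma cells incubated 30 min with 131I-labelled tracer, with or without A-type inhibitor N-MeAIB or L-type inhibitor BCH. Uptake expressed as percent of initial dose per 1 × 10^6 cells, normalized for dose and cell number. Inhibition compared to control by one-way ANOVA; SD shown.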

[7] = tested on: 9L; assay: Drug uptake per 10^6 cells in rat 9L cells after 30 mins assessed as uptake inhibition in presence of 2-aminobicyclo[2.2.1]-heptane-2-carboxylic acid relative to control; assay type: ADME, cell-based; design: scale not given: the % may be the effect or the level left; conditions: 0.5 h; summary of the method: as §2
[8] = tested on: Nucleic Acid; assay: Ratio of drug level in tumor to brain in 9L cells bearing Fischer 344 rat at 15 to 30 uCi, iv after 60 mins; assay type: ADME, organism-based; conditions: in vivo, 1 h
Summary of the method: (§3)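 Intracranial 9L gliosarcoma in male Fischer 344 rats (125–175 g). The 123I-labelled (S) or 131I-labelled (R) tracer was given iv in saline. Tumor and normal brain %ID/g were measured at 30, 60 or 120 min, and the ratio was taken from these. Groups were 5 per time for S, and 5/4/4 for R.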

[9] = tested on: Pancreas; assay: Biodistribution in 9L cells bearing Fischer 344 rat pancreas at 15 to 30 uCi, iv after 60 mins; assay type: ADME, organism-based; conditions: in vivo, 1 h; summary of the method: as §1
[10] = tested on: Kidney; assay: Biodistribution in 9L cells bearing Fischer 344 rat kidney at 15 to 30 uCi, iv after 120 mins; assay type: ADME, organism-based; conditions: in vivo, 2 h; summary of the method: as §1
[11] = tested on: Heart; assay: Biodistribution in 9L cells bearing Fischer 344 rat heart at 15 to 30 uCi, iv after 60 mins; assay type: ADME, organism-based; conditions: in vivo, 1 h; summary of the method: as §1
[12] = tested on: Brain; assay: Biodistribution in 9L cells bearing Fischer 344 rat brain at 15 to 30 uCi, iv after 120 mins; assay type: ADME, organism-based; conditions: in vivo, 2 h; summary of the method: as §1
[13] = tested on: Pancreas; assay: Biodistribution in 9L cells bearing Fischer 344 rat pancreas at 15 to 30 uCi, iv after 120 mins; assay type: ADME, organism-based; conditions: in vivo, 2 h; summary of the method: as §1
[14] = tested on: Nucleic Acid; assay: Ratio of drug level in tumor to brain in 9L cells bearing Fischer 344 rat at 15 to 30 uCi, iv after 30 mins; assay type: ADME, organism-based; conditions: in vivo, 0.5 h; summary of the method: as §3
[15] = tested on: Muscle tissue; assay: Biodistribution in 9L cells bearing Fischer 344 rat muscle at 15 to 30 uCi, iv after 60 mins; assay type: ADME, organism-based; conditions: in vivo, 1 h; summary of the method: as §1
[16] = tested on: Thyroid gland; assay: Biodistribution in 9L cells bearing Fischer 344 rat thyroid at 15 to 30 uCi, iv after 120 mins; assay type: ADME, organism-based; conditions: in vivo, 2 h; summary of the method: as §1
[17] = tested on: Thyroid gland; assay: Biodistribution in 9L cells bearing Fischer 344 rat thyroid at 15 to 30 uCi, iv after 30 mins; assay type: ADME, organism-based; conditions: in vivo, 0.5 h; summary of the method: as §1
[18] = tested on: Blood; assay: Biodistribution in 9L cells bearing Fischer 344 rat blood at 15 to 30 uCi, iv after 60 mins; assay type: ADME, organism-based; conditions: in vivo, 1 h; summary of the method: as §1
[19] = tested on: Bone; assay: Biodistribution in 9L cells bearing Fischer 344 rat bone at 15 to 30 uCi, iv after 30 mins; assay type: ADME, organism-based, Bone element; conditions: in vivo, 0.5 h; summary of the method: as §1
[20] = tested on: Kidney; assay: Biodistribution in 9L cells bearing Fischer 344 rat kidney at 15 to 30 uCi, iv after 60 mins; assay type: ADME, organism-based; conditions: in vivo, 1 h; summary of the method: as §1
[21] = tested on: Testes; assay: Biodistribution in 9L cells bearing Fischer 344 rat testes at 15 to 30 uCi, iv after 120 mins; assay type: ADME, organism-based, Testis; conditions: in vivo, 2 h; summary of the method: as §1
[22] = tested on: Bone; assay: Biodistribution in 9L cells bearing Fischer 344 rat bone at 15 to 30 uCi, iv after 60 mins; assay type: ADME, organism-based, Bone element; conditions: in vivo, 1 h; summary of the method: as §1
[23] = tested on: Heart; assay: Biodistribution in 9L cells bearing Fischer 344 rat heart at 15 to 30 uCi, iv after 30 mins; assay type: ADME, organism-based; conditions: in vivo, 0.5 h; summary of the method: as §1
[24] = tested on: Spleen; assay: Biodistribution in 9L cells bearing Fischer 344 rat spleen at 15 to 30 uCi, iv after 30 mins; assay type: ADME, organism-based; conditions: in vivo, 0.5 h; summary of the method: as §1
[25] = tested on: Liver; assay: Biodistribution in 9L cells bearing Fischer 344 rat liver at 15 to 30 uCi, iv after 30 mins; assay type: ADME, organism-based; conditions: in vivo, 0.5 h; summary of the method: as §1
[26] = tested on: Liver; assay: Biodistribution in 9L cells bearing Fischer 344 rat liver at 15 to 30 uCi, iv after 60 mins; assay type: ADME, organism-based; conditions: in vivo, 1 h; summary of the method: as §1
[27] = tested on: Liver; assay: Biodistribution in 9L cells bearing Fischer 344 rat liver at 15 to 30 uCi, iv after 120 mins; assay type: ADME, organism-based; conditions: in vivo, 2 h; summary of the method: as §1
[28] = tested on: Blood; assay: Biodistribution in 9L cells bearing Fischer 344 rat blood at 15 to 30 uCi, iv after 120 mins; assay type: ADME, organism-based; conditions: in vivo, 2 h; summary of the method: as §1
[29] = tested on: Bone; assay: Biodistribution in 9L cells bearing Fischer 344 rat bone at 15 to 30 uCi, iv after 120 mins; assay type: ADME, organism-based, Bone element; conditions: in vivo, 2 h; summary of the method: as §1
[30] = tested on: Heart; assay: Biodistribution in 9L cells bearing Fischer 344 rat heart at 15 to 30 uCi, iv after 120 mins; assay type: ADME, organism-based; conditions: in vivo, 2 h; summary of the method: as §1
[31] = tested on: Testes; assay: Biodistribution in 9L cells bearing Fischer 344 rat testes at 15 to 30 uCi, iv after 60 mins; assay type: ADME, organism-based, Testis; conditions: in vivo, 1 h; summary of the method: as §1
[32] = tested on: Lung; assay: Biodistribution in 9L cells bearing Fischer 344 rat lung at 15 to 30 uCi, iv after 30 mins; assay type: ADME, organism-based; conditions: in vivo, 0.5 h; summary of the method: as §1
[33] = tested on: Spleen; assay: Biodistribution in 9L cells bearing Fischer 344 rat spleen at 15 to 30 uCi, iv after 120 mins; assay type: ADME, organism-based; conditions: in vivo, 2 h; summary of the method: as §1
[34] = tested on: Lung; assay: Biodistribution in 9L cells bearing Fischer 344 rat lung at 15 to 30 uCi, iv after 60 mins; assay type: ADME, organism-based; conditions: in vivo, 1 h; summary of the method: as §1
[35] = tested on: Rattus norvegicus; assay: Biodistribution in 9L cells bearing Fischer 344 rat tumor at 15 to 30 uCi, iv after 30 mins; assay type: ADME, organism-based, Neoplasm; conditions: in vivo, 0.5 h; summary of the method: as §1
[36] = tested on: Testes; assay: Biodistribution in 9L cells bearing Fischer 344 rat testes at 15 to 30 uCi, iv after 30 mins; assay type: ADME, organism-based, Testis; conditions: in vivo, 0.5 h; summary of the method: as §1
[37] = tested on: Muscle tissue; assay: Biodistribution in 9L cells bearing Fischer 344 rat muscle at 15 to 30 uCi, iv after 30 mins; assay type: ADME, organism-based; conditions: in vivo, 0.5 h; summary of the method: as §1
[38] = tested on: Spleen; assay: Biodistribution in 9L cells bearing Fischer 344 rat spleen at 15 to 30 uCi, iv after 60 mins; assay type: ADME, organism-based; conditions: in vivo, 1 h; summary of the method: as §1
[39] = tested on: Nucleic Acid; assay: Ratio of drug level in tumor to brain in 9L cells bearing Fischer 344 rat at 15 to 30 uCi, iv after 120 mins; assay type: ADME, organism-based; conditions: in vivo, 2 h; summary of the method: as §3
[40] = tested on: Pancreas; assay: Biodistribution in 9L cells bearing Fischer 344 rat pancreas at 15 to 30 uCi, iv after 30 mins; assay type: ADME, organism-based; conditions: in vivo, 0.5 h; summary of the method: as §1
[41] = tested on: Kidney; assay: Biodistribution in 9L cells bearing Fischer 344 rat kidney at 15 to 30 uCi, iv after 30 mins; assay type: ADME, organism-based; conditions: in vivo, 0.5 h; summary of the method: as §1
[42] = tested on: Rattus norvegicus; assay: Biodistribution in 9L cells bearing Fischer 344 rat tumor at 15 to 30 uCi, iv after 60 mins; assay type: ADME, organism-based, Neoplasm; conditions: in vivo, 1 h; summary of the method: as §1
[43] = tested on: Brain; assay: Biodistribution in 9L cells bearing Fischer 344 rat brain at 15 to 30 uCi, iv after 60 mins; assay type: ADME, organism-based; conditions: in vivo, 1 h; summary of the method: as §1
[44] = tested on: Lung; assay: Biodistribution in 9L cells bearing Fischer 344 rat lung at 15 to 30 uCi, iv after 120 mins; assay type: ADME, organism-based; conditions: in vivo, 2 h; summary of the method: as §1

C[C@@](N)(/C=C/[131I])C(=O)O
Drug uptake [1]: 0.26 % ID/g
Drug uptake [2]: 0.018 % ID/g
Drug uptake [3]: 0.25 %ID/organ
Drug uptake [4]: 0.39 % ID/g
Drug uptake [5]: 0.22 % ID/g
Drug uptake [6]: 0.07 %ID
Activity [7]: 57%
Ratio [8]: 7.7
Drug uptake [9]: 1.86 % ID/g
Drug uptake [10]: 1.76 % ID/g
Drug uptake [11]: 0.43 % ID/g
Drug uptake [12]: 0.051 % ID/g
Drug uptake [13]: 0.78 % ID/g
Ratio [14]: 10
Drug uptake [15]: 0.4 % ID/g
Drug uptake [16]: 0.36 %ID/organ
Drug uptake [17]: 0.08 %ID/organ
Drug uptake [18]: 0.69 % ID/g
Drug uptake [19]: 0.13 % ID/g
Drug uptake [20]: 3.43 % ID/g
Drug uptake [21]: 0.23 % ID/g
Drug uptake [22]: 0.34 % ID/g
Drug uptake [23]: 0.19 % ID/g
Drug uptake [24]: 0.3 % ID/g
Drug uptake [25]: 0.31 % ID/g
Drug uptake [26]: 0.6 % ID/g
Drug uptake [27]: 0.37 % ID/g
Drug uptake [28]: 0.56 % ID/g
Drug uptake [29]: 0.26 % ID/g
Drug uptake [30]: 0.34 % ID/g
Drug uptake [31]: 0.26 % ID/g
Drug uptake [32]: 0.27 % ID/g
Drug uptake [33]: 0.31 % ID/g
Drug uptake [34]: 0.65 % ID/g
Drug uptake [35]: 0.19 % ID/g
Drug uptake [36]: 0.09 % ID/g
Drug uptake [37]: 0.26 % ID/g
Drug uptake [38]: 0.5 % ID/g
Ratio [39]: 7.6
Drug uptake [40]: 1.21 % ID/g
Drug uptake [41]: 2.91 % ID/g
Drug uptake [42]: 0.51 % ID/g
Drug uptake [43]: 0.066 % ID/g
Drug uptake [44]: 0.45 % ID/g
